Measurements taken from PMC6226115 (Clinical and Translational Science, 2018).
“And” between values parts separate entries of the source, which are not always exact repeats. Identical values can stand only once.

Legend:
[1] = test system: glycine in CSF; assay: Phase I pharmacodynamics: glycine in CSF; assay type: in vivo, human; conditions: for E 14, increase in glycine in CSF from baseline at 14 hours: 14 h after first dose; for E 14, increase in glycine in CSF from baseline at 14 hours / E max, maximum increase in glycine in CSF from baseline / Ratio of AUECdiff, 0–14 (glycine in CSF) / E 312, increase in glycine in CSF from baseline at 312 hours: mean (SD); for E max, maximum increase in glycine in CSF from baseline / Ratio of AUECdiff, 0–14 (glycine in CSF): after first dose; for E 312, increase in glycine in CSF from baseline at 312 hours: before last dose (steady state trough)
Summary of the method: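 Healthy male volunteers took 5, 10, 25 or 50 mg orally each morning for 14 days in sequential ascending groups. CSF was drawn by lumbar catheter: three predose samples ~30 min apart, then hourly to 14 h after the first dose. A single lumbar puncture was taken before the day-14 dose. Glycine was measured by validated HPLC-MS/MS as its Marfey's derivative and expressed as % change from baseline (mean of three predose values).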

[2] = molecular target: T1, GlyT1 (Rattus norvegicus, UniProt P28572); assay: Inhibition of [3H]-glycine uptake in rat primary cortical neurons; assay type: cell-based; conditions: IC50, inhibition of [3H]-glycine uptake, mean
T1 sequence (P28572 1-638): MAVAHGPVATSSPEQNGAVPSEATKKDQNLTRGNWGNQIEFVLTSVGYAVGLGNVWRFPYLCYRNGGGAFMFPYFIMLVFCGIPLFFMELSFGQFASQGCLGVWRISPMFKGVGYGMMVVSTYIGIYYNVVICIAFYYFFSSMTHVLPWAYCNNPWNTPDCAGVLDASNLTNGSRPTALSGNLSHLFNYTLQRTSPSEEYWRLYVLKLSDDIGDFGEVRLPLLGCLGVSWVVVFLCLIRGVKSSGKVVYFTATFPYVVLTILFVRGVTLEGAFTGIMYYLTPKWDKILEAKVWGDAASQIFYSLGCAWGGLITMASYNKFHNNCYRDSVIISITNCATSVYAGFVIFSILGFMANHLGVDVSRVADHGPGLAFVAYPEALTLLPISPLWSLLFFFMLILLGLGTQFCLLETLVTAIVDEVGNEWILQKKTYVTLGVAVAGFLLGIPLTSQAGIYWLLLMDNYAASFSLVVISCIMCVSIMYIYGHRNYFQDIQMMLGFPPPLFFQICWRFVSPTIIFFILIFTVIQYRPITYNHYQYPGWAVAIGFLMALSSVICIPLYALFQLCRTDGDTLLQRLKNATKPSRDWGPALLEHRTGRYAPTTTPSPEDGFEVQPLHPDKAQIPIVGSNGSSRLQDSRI
Summary of the method: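 Cortical neurons from E18 rats were differentiated in vitro for 7, 11 or 18 days, then run as a scintillating-plate uptake assay: 20 min incubation, inhibitor 0.9–3000 nM in HBSS with 5 mM alanine, and 200 nM [3H]glycine (0.01 mCi/mL) with counting over 57 min. IC50s came from four-parameter fits per experiment and were then averaged.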

For C[C@@H](Oc1ccc(S(C)(=O)=O)cc1C(=O)N1C[C@@H]2C[C@]2(c2cc(C(F)(F)F)on2)C1)C(F)(F)F [BI 425809], which “E 14, increase in glycine in CSF from baseline at 14 hours” value (from here on “E 14, increase in glycine in CSF”) ([1]; 5 mg, N = 6) is on record?
Its value is 18.0 (32.1) %.

And the “E max, maximum increase in glycine in CSF from baseline” value (from here on “E max, maximum increase in glycine”) ([1]; 5 mg, N = 6)?
The value was 35.3 (26.4) %.

What about the “Ratio of AUECdiff, 0–14 (glycine in CSF)” value ([1]; 5 mg, N = 6) of the same molecule?
Its value is 16.0 (17.4) %.

And the “E 312, increase in glycine in CSF from baseline at 312 hours” value (shortened to “E 312, increase in glycine in CSF”) ([1]; 10 mg once daily, N = 4)?
The value was 57% and 57.0 (48.3) %.

And the “E 14, increase in glycine in CSF” value ([1]; 10 mg, N = 6)?
Its value is 39.8 (14.5) %.

And the “E max, maximum increase in glycine” value ([1]; 10 mg, N = 6)?
Its value is 62.3 (15.3) %.

What about the “Ratio of AUECdiff, 0–14 (glycine in CSF)” value ([1]; 10 mg, N = 6) of the same molecule?
Its value is 37.0 (12.1) %.

What about the “E 312, increase in glycine in CSF” value ([1]; 25 mg once daily, N = 6) of the same molecule?
Its value is 38% and 37.9 (45.8) %.

What about the “E 14, increase in glycine in CSF” value ([1]; 25 mg, N = 6) of the same molecule?
Its value is 60.9 (60.7) %.

And the “Ratio of AUECdiff, 0–14 (glycine in CSF)” value ([1]; 25 mg, N = 6)?
Its value is 53.0 (30.5) %.

And the “E max, maximum increase in glycine” value ([1]; 25 mg, N = 8)?
The value was 136 (107) %.

What about the “E 312, increase in glycine in CSF” value ([1]; 50 mg once daily, N = 5) of the same molecule?
Its value is 123% and 123 (52.5) %.

What about the “E 14, increase in glycine in CSF” value ([1]; 50 mg, N = 5) of the same molecule?
Its value is 50.6 (33.8) %.

What about the “E max, maximum increase in glycine” value ([1]; 50 mg, N = 5) of the same molecule?
The value was 91.9 (89.9) %.

And the “Ratio of AUECdiff, 0–14 (glycine in CSF)” value ([1]; 50 mg, N = 5)?
The value was 47.0 (35.3) %.

What about the “Time at which CSF glycine levels reached their maximum” value ([1]; healthy volunteers, single oral doses, over dose groups) of the same molecule?
Its value is 6 to 10 h.

What about the IC50 [2] of the same molecule?
Its IC50 is 5.2 ± 1.2 nM.
